Results published in ChEMBL document CHEMBL1123886 (J Med Chem, 1987).
Active and inactive are the calls of the source. No cut-off for these calls is given here.

How the values were obtained:
[1] = The compound was evaluated for its acid dissociation constant; format: ADME
P388/ADR [2] = test: Optimal dose required to inhibit the P388/ADR cells in vivo after intraperitoneal administration.; format: functional, Mus musculus; parameters: unit: mg/kg/day
P388 [3] = test: Percent increase in life span of the drug treated tumor bearing animals vs nontreated tumor bearing controls was determined against P388 leukemia cells; NA = not active; format: functional; settings: Mus musculus
In short: (§1)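 Mice were inoculated ip with 10^6 P388 or ADR/P388 cells. OD is the optimal dose in mg/kg per day. ILSmax is the % lifespan increase over untreated tumor-bearing controls at the OD; above 20% is significant. Long-term survival was scored at 50 days.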

P388 [4] = test: Optimal dose required to inhibit the P388 intraperitoneal administration.; format: functional, Mus musculus; parameters: unit: mg/kg/day
poly[d(A-T)] = test: Binding constant for poly[d(A-T)] by ethidium bromide displacement
[5] = Lipophilicity (Rm).; format: physicochemical
Mus musculus = organism: Mus musculus; test: Percent increase in life span of the drug treated tumor bearing animals vs nontreated tumor bearing controls was determined against P388/ADR cells;NA= not active; format: functional, organism-based; in short: as §1
P388 [6] = test: Percent increase in life span of the drug-treated tumor-bearing animals vs nontreated tumor-bearing controls with P388 leukemia cells.; format: functional, Mus musculus
In short: (§2)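 Groups of 6. Optimal dose is in mg/kg per day. ILSmax is the % lifespan increase over untreated tumor-bearing controls at the optimal dose; above 20% counted significant. Cures are 50-day survivors.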

[7] = tested on: Lewis lung carcinoma cell line; test: Optimal dose required to inhibit the LL Lewis lung carcinoma model cells in vivo administered intraperitoneally; format: functional, Mus musculus
In short: (§3)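 Mice were inoculated iv with 10^6 Lewis lung carcinoma cells. OD is the optimal dose in mg/kg per day. Lifespan increase above 40% is significant, and long-term survival was scored at 60 days.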

P388/ADR [8] = test: Percent increase in life span, of the drug-treated tumor-bearing animals vs nontreated tumor-bearing controls with P388/ADR cells.; format: functional, Mus musculus; in short: as §2
HCT-8 = test: Ability to inhibit the growth of human colon tumor HCT-8 cells in vitro.; format: functional, cell-based
In short: (§4)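 Cultured leukemia L1210 or human colon tumor HCT-8 cells were exposed to drug for 40 h.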

L1210 = test: Ability to inhibit the growth of leukemia L1210 cells in vitro.; format: functional, cell-based; settings: Mus musculus; in short: as §4
[9] = tested on: Lewis lung carcinoma cell line; test: (§5) Optimal dose required to inhibit the LL (Lewis lung carcinoma model) cells in vivo administered intraperitoneally; NA= not active; format: functional, Mus musculus
In short: (§6)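 Groups of 6. Optimal dose is in mg/kg per day. ILSmax is the % lifespan increase over untreated tumor-bearing controls at the optimal dose; above 40% counted significant. Cures are 60-day survivors.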

[10] = tested on: Lewis lung carcinoma cell line; test: Percent increase in life span of the drug treated tumor bearing animals vs nontreated tumor bearing controls was determined against LL (Lewis lung carcinoma model) cells;NA= not active; format: functional; in short: as §6
[11] = tested on: Lewis lung carcinoma cell line; test: Optimal dose to inhibit the LL (Lewis lung carcinoma model) cells in vivo after intraperitoneal administration.; format: functional, Mus musculus; parameters: unit: mg/kg/day; in short: as §3
[12] = tested on: Lewis lung carcinoma cell line; test: as §5; format: functional, Mus musculus; in short: as §3; remark: listed apart in the source
P388 [13] = test: Optimal dose required to inhibit the P388 intraperitoneally; format: functional, Mus musculus; in short: as §2
Nucleic Acid = test: Binding constant (1/M) to poly[d(A-T)] by ethidium bromide displacement; format: nucleic-acid assay

Row | Structure (SMILES) | pKa [1] | OD (P388/ADR [2]) | ILS max (P388 [3]) | OD (P388 [4]) | Log K (poly[d(A-T)]) | Rm [5] | ILS max (Mus musculus) | ILS max (P388 [6]) | OD [7] | ILS max (P388/ADR [8]) | IC50 (HCT-8) [nM] | IC50 (L1210) [nM] | ILS max [9] | ILS max ([10]; Mus musculus) | OD [11] | ILS max [10] | OD [12] | OD (P388 [13]) | Log K (Nucleic Acid) | ILS max ([9]; Mus musculus)
1 | CC(=O)Nc1ccc(Nc2c3ccccc3nc3ccccc23)c(N(C)C)c1 | 7.59 | 100 | inactive | 65 | 5.58 | 0.57 | inactive |  |  |  |  |  |  |  |  |  |  |  |  | 
2 | COC(=O)Nc1ccc(Nc2c3ccccc3nc3ccccc23)c(N(C)C)c1 | 7.85 | 30 |  | 45 | 5.88 | 0.56 | inactive | 20 |  |  |  |  |  |  |  |  |  |  |  | 
3 | CNc1cc(NC(=O)OC)ccc1Nc1c2ccccc2nc2ccccc12 | 7.95 | 45 |  | 30 | 6.35 | 0.51 |  | 132 | 30 | 50 | 290 | 284 | 112 |  |  |  |  |  |  | 
4 | COC(=O)Nc1ccc(Nc2c3ccccc3nc3ccccc23)c(OC)c1 | 7.93 | 45 |  | 30 | 6.24 | 0.5 |  | 86 |  | 33 |  |  |  |  |  |  |  |  |  | 
5 | CNc1cc(NC(=O)OC)ccc1Nc1c2ccccc2nc2c(Cl)cccc12 |  | 45 |  | 30 | 6.3 | 0.42 |  | 30 |  | 22 | 4500 | 906 |  | inactive | 65 |  |  |  |  | 
6 | CNc1cc(NC(=O)OC)ccc1Nc1c2ccccc2nc2cc(C)ccc12 |  | 13.3 |  | 8.9 | 6.72 | 0.78 | inactive | 105 |  |  | 270 | 152 |  |  |  | 58 | 8.9 |  |  | 
7 | CNc1cc(NC(C)=O)ccc1Nc1c2ccccc2nc2ccccc12 | 7.8 | 65 |  | 65 | 6.79 | 0.3 | inactive | 96 |  |  |  |  |  |  |  |  |  |  |  | 
8 | COc1cc(NC(C)=O)ccc1Nc1c2ccccc2nc2ccccc12 | 7.79 | 8.9 |  | 13.3 | 6.1 | 0.3 | inactive | 50 |  |  |  |  |  |  |  |  |  |  |  | 
9 | COc1cc(NP(=O)(OC)OC)ccc1Nc1c2ccccc2nc2ccccc12 | 8.21 | 8.9 |  | 8.9 | 6.18 | 0.37 | inactive | 67 |  |  |  |  |  |  |  |  |  |  |  | 
10 | CNc1cc(NP(=O)(OC)OC)ccc1Nc1c2ccccc2nc2ccccc12 | 8.09 |  |  |  |  | 0.32 |  |  |  |  |  |  |  |  |  |  |  | 13.3 | 6.82 | 
11 | CNc1cc(NC(=O)OC)ccc1Nc1c2ccccc2nc2ccc(C)cc12 |  | 45 |  | 45 | 5.62 | 0.7 | inactive | 69 | 13.3 |  | 850 | 436 |  |  |  |  |  |  |  | inactive
12 | COP(=O)(Nc1ccc(Nc2c3ccccc3nc3ccccc23)c(N(C)C)c1)OC | 8.17 | 100 |  | 100 | 6.43 | 0.44 | inactive | 97 |  |  |  |  |  |  |  |  |  |  |  | 
